Source: ChEMBL document CHEMBL1143985, “Aryl azoles with neuroprotective activity--parallel synthesis and attempts at target identification” (2008)
Activity calls are given as the source filed them. The rule behind the calls is not given here.

Columns and labels:
[1] = Neuroprotective effect against NMDA-induced toxicity in Sprague-Dawley rat mixed cortical neurons assessed as LDH release at 10 uM co-treated with NMDA; assay type: functional, Cortical neurone
Procedure, shortened: (§1)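 Mixed cortical cultures from E16 Sprague–Dawley rat neocortex, grown in Neurobasal with 5% FBS and used at 12 days in vitro. Compound added 20 min (co-treatment) or 24 h (pre-treatment) before NMDA (60 µM). MK-801 10 µM served as positive control. After 24 h, LDH release was read and normalized to the NMDA-released level. Technical replicates per sample were combined across independent experiments.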

[2] = Displacement of [3H]batrachotoxinin from sodium channel site 2 at 10 uM relative to veratridine
[3] = Neuroprotective effect against veratridine-induced toxicity in Sprague-Dawley rat pure cortical neurons assessed as XTT release at 10 uM co-treated with veratridine; assay type: functional, Cortical neurone
Procedure, shortened: (§2)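 E16 Sprague–Dawley rat cortical cultures, either mixed (Neurobasal with 5% FBS) or pure neuronal (Neurobasal with B27), used at 12 days in vitro. Compound at 1 or 10 µM was added 20 min before veratridine (60 µM). Viability was read 24 h later by LDH release in mixed cultures and XTT in pure cultures, normalized to veratridine. Three experiments, eight replicates each.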

[4] = Neuroprotective effect against veratridine-induced toxicity in Sprague-Dawley mixed rat cortical neurons assessed as LDH release at 10 uM co-treated with veratridine
Cortical neurone = experiment: Neuroprotective effect against NMDA-induced toxicity in Sprague-Dawley rat mixed cortical neurons assessed as LDH release at 0.1 uM co-treated with NMDA; assay type: functional; procedure, shortened: as §1
[5] = Neuroprotective effect against veratridine-induced toxicity in Sprague-Dawley rat pure cortical neurons assessed as XTT release at 1 uM co-treated with veratridine; assay type: functional, Cortical neurone; procedure, shortened: as §2
[6] = Neuroprotective effect against NMDA-induced toxicity in Sprague-Dawley rat mixed cortical neurons assessed as LDH release at 10 uM pre-treated before NMDA treatment; assay type: functional, Cortical neurone; procedure, shortened: as §1
[7] = Neuroprotective effect against NMDA-induced toxicity in Sprague-Dawley rat mixed cortical neurons assessed as LDH release at 1 uM pretreated before NMDA treatment; assay type: functional, Cortical neurone; procedure, shortened: as §1
[8] = Neuroprotective effect against NMDA-induced toxicity in Sprague-Dawley rat mixed cortical neurons assessed as LDH release at 1 uM co-treated with NMDA; assay type: functional, Cortical neurone; procedure, shortened: as §1
[9] = Neuroprotective effect against veratridine-induced toxicity in Sprague-Dawley rat mixed cortical neurons assessed as XTT release at 10 uM pre-treated before veratridine treatment; assay type: functional, Cortical neurone
[10] = Neuroprotective effect against veratridine-induced toxicity in Sprague-Dawley mixed rat cortical neurons assessed as LDH release at 1 uM co-treated with veratridine

Compound	Activity [1]	inhibition [2]	further results
Cn1nc(-c2ccccc2)cc1-c1cccc([N+](=O)[O-])c1	85.5%	4%	
Cn1nc(-c2ccccc2)cc1-c1ccc2[nH]ccc2c1	67.1%	41%	Activity [3]: 56.8%; Activity [4]: 63.2%; Activity (Cortical neurone): inactive; Activity [5]: 82.7%; Activity [6]: 86%; Activity [7]: 90.2%; Activity [8]: 80.3%; Activity [9]: 40%; Activity [10]: 87.9%
COc1ccc(-c2cc(-c3ccccc3)n(C)n2)cc1	70.4%	8%	
COc1ccc(C(=O)O[C@H]2CC[C@@]3(C)[C@@H]4CC[C@H]5[C@]6(O)C[C@H](O)[C@@]7(O)[C@@H](CN8C[C@@H](C)CC[C@H]8[C@@]7(C)O)[C@]6(O)C[C@@]53O[C@]24O)cc1OC		100%	
COc1cccc(-c2cc(-c3ccccc3)n[nH]2)c1	76%	27%	
Cn1nc(-c2ccc(Cl)cc2)cc1-c1ccccc1	87.3%	13%	
CC(=O)N1N=C(c2ccc([N+](=O)[O-])cc2)CC1c1ccccc1 (stereo unspecified)	85.5%	17%	
Cn1nc(-c2ccccc2)cc1-c1c[nH]c2ccccc12	76.7%	14%	
Cn1nc(-c2ccccc2)cc1-c1cccc(Cl)c1	65.6%	15%	
Clc1ccc(-c2cc(-c3ccccc3)n[nH]2)cc1	66.1%	16%	Activity [3]: 56.5%; Activity [4]: 24.2%; Activity [5]: 75%; Activity [9]: 70%; Activity [10]: 74.1%
Clc1cccc(-c2cc(-c3ccccc3)n[nH]2)c1	96.4%	21%	
COc1ccccc1-c1cnn(-c2ccccc2)c1	80.3%		Activity [2]: inactive
COc1cccc(C2CC(c3ccccc3)=NN2C(C)=O)c1 (stereo unspecified)	81%	16%	
O=[N+]([O-])c1ccc(-c2cc(-c3ccccc3)n[nH]2)cc1	89%	14%	
Cn1nc(-c2ccc(C(=O)O)cc2)cc1-c1ccc(C(C)(C)C)cc1	61.1%		Activity [2]: inactive
Cn1nc(-c2ccc([N+](=O)[O-])cc2)cc1-c1ccccc1	86.3%	8%	
COc1ccc(-c2cc(-c3ccccc3)n[nH]2)cc1	67.2%	30%	Activity [3]: 64.9%; Activity [4]: 49.2%; Activity [5]: 70.4%; Activity [6]: 95%; Activity [7]: 91.1%; Activity [8]: 81.7%; Activity [9]: 50%; Activity [10]: 80.9%
CC(=O)N1N=C(c2ccccc2)CC1c1cccc(Cl)c1 (stereo unspecified)	86.4%	27%	
COc1cccc(-c2cc(-c3ccccc3)nn2C)c1	78.3%	12%	
O=[N+]([O-])c1cccc(-c2cc(-c3ccccc3)n[nH]2)c1	75.6%	15%	Activity [3]: 51.2%; Activity [4]: 26.6%; Activity [5]: 80.9%; Activity [9]: 70%; Activity [10]: 77.6%
